# Assay results reported in ChEMBL document CHEMBL3352498, “Membrane active phenylalanine conjugated lipophilic norspermidine derivatives with selective antibacterial activity” (J Med Chem, 2014).
# Calls of active or inactive are those of the source. The rule behind the calls is not given here.
# Assays:
# Staphylococcus aureus [1] = experiment: Antimicrobial activity against Staphylococcus aureus MTCC 737 after 24 hrs by broth microdilution method; format: functional
# In short: (§1)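 Broth microdilution per CLSI: 6 h cultures (37 °C) diluted to ~10^5 CFU/mL; 2-fold serial dilutions in sterile water added to bacteria; 24 h at 37 °C; OD600 read. Triplicates, experiment done at least twice; mean OD vs concentration fitted sigmoidally, MIC taken where OD matched the no-bacteria control. E. coli grown in LB broth, S. aureus in yeast–dextrose broth.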
# Staphylococcus aureus [2] = experiment: Antimicrobial activity against methicillin-resistant Staphylococcus aureus ATCC 33591 after 24 hrs by broth microdilution method; format: functional
# In short: (§2)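 Broth microdilution per CLSI, 24 h at 37 °C. Inoculum is a 6 h 37 °C culture diluted to ~10^5 CFU/mL (yeast–dextrose broth for MRSA and K. pneumoniae). 50 μL of 2-fold dilutions in water plus 150 μL bacteria. Read by OD600, triplicates, run at least twice. MIC is taken from a sigmoidal fit as the point where OD equals the bacteria-free control.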
# Enterococcus faecium [3] = experiment: Antimicrobial activity against Enterococcus faecium ATCC 19634 after 24 hrs by broth microdilution method; format: functional
# Escherichia coli [4] = experiment: Antimicrobial activity against Escherichia coli MTCC 443 after 24 hrs by broth microdilution method; format: functional; in short: as §1
# Enterococcus faecium [5] = experiment: Antimicrobial activity against vancomycin-resistant Enterococcus faecium ATCC 51559 after 24 hrs by broth microdilution method; format: functional; in short: as §2
# Klebsiella pneumoniae = experiment: Antimicrobial activity against beta-lactam-resistant Klebsiella pneumoniae ATCC 700603 after 24 hrs by broth microdilution method; format: functional; in short: as §2
# [6] = Hemolytic activity in human erythrocytes after 1 hr by spectrophotometry; format: ADME, cell-based, Erythrocyte
# In short: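 Fresh heparinised human erythrocytes suspended to 5 vol % in PBS pH 7.4, mixed with serially diluted compound, 1 h at 37 °C; no-compound and 1 vol % Triton X-100 controls. Supernatant A540 after centrifugation gave % hemolysis; triplicates averaged, sigmoidal fit gave HC50.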
# Staphylococcus aureus [7] = experiment: Ratio of MIC for Staphylococcus aureus MTCC 737 after 4 hrs in presence of 50% human serum to MIC for Staphylococcus aureus MTCC 737 after 4 hrs; format: functional
# In short: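 Compound mixed 1:1 with human serum (50% serum) and held at 37 °C; at 0, 2 and 4 h the mixture was serially 2-fold diluted in 0.9% saline. Activity against S. aureus then tested in triplicate by the standard broth microdilution MIC protocol.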
# Staphylococcus aureus [8] = experiment: Antimicrobial activity against Staphylococcus aureus MTCC 737 after 2 hrs by broth microdilution method in presence of 50% human plasma; format: functional, organism-based
# In short: (§3)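 Compound mixed 1:1 with fresh human plasma (50% plasma) and held at 37 °C; at 0, 2, 4, 6, 12 and 24 h aliquots were diluted 2-fold in 0.9% saline.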
# Staphylococcus aureus [9] = experiment: Antimicrobial activity against Staphylococcus aureus MTCC 737 after 4 hrs by broth microdilution method in presence of 50% human plasma; format: functional, organism-based; in short: as §3
# Staphylococcus aureus [10] = experiment: Antimicrobial activity against Staphylococcus aureus MTCC 737 at sub-MIC measured after 20 passages by broth microdilution method; format: functional, organism-based
# Escherichia coli [11] = experiment: Antimicrobial activity against Escherichia coli MTCC 443 at sub-MIC measured after 30 passages by broth microdilution method; format: functional, organism-based
# Staphylococcus aureus [12] = experiment: Antimicrobial activity against Staphylococcus aureus MTCC 737 assessed as increase in MIC measured after 20 passages by broth microdilution method relative to control; format: functional
# Escherichia coli [13] = experiment: Antimicrobial activity against Escherichia coli MTCC 443 assessed as increase in MIC measured after 30 passages by broth microdilution method relative to control; format: functional
# Staphylococcus aureus [14] = experiment: Antimicrobial activity against Staphylococcus aureus MTCC 737 assessed as membrane permeabilization at 12 times MIC by propidium iodide staining method; format: functional, organism-based
# Escherichia coli [15] = experiment: Antimicrobial activity against Escherichia coli MTCC 443 assessed as membrane permeabilization at 12 times MIC by propidium iodide staining method; format: functional, organism-based
# Staphylococcus aureus [16] = experiment: Antimicrobial activity against Staphylococcus aureus MTCC 737 assessed as membrane depolarization at 12 times MIC using DiSC3 by fluorescence spectroscopy; format: functional, organism-based
# In short: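 Mid-log S. aureus washed and resuspended in 5 mM HEPES, 5 mM glucose, 100 mM KCl (1:1:1); 2 μM DiSC3(5) added, 20 min preincubation.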
# Staphylococcus aureus [17] = experiment: Antimicrobial activity against Staphylococcus aureus MTCC 737 assessed as leakage of K+ at 12 times MIC using PBFI-AM by fluorescence spectroscopy; format: functional, organism-based
# Escherichia coli [18] = experiment: Antimicrobial activity against Escherichia coli MTCC 443 assessed as leakage of K+ at 12 times MIC using PBFI-AM by fluorescence spectroscopy; format: functional, organism-based
# [19] = Critical micelle concentration of the compound; format: ADME
# In short: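 Static light scattering at 90° (excitation and emission 400 nm) on compound dissolved at 500 μg/mL in yeast–dextrose broth at room temperature, measured over successive dilutions; cmc taken from the inflection point where intensity rises steeply then falls after a local maximum.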
# Staphylococcus aureus [20] = experiment: Bactericidal activity against Staphylococcus aureus MTCC 737 assessed as log reduction in CFU/ml at 6 times MIC by time-kill assay relative to control; format: functional
# Staphylococcus aureus [21] = experiment: Bactericidal activity against Staphylococcus aureus MTCC 737 assessed as log reduction in CFU/ml at 6 times MIC at 15 mins by time-kill assay relative to control; format: functional
# [22] = Cytotoxicity against mouse RAW264.7 cells at 16 ug/ml after 1 hr by MTT assay; format: cell-based; details: raw264.7, 1 h
# In short: (§4)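 RAW 264.7 cells grown in DMEM with 10% FBS to ~70–80% confluency, exposed to serially diluted compound 1 h at 37 °C, 5% CO2; untreated and Triton X-100 controls. MTT (5 mg/mL) 4 h, formazan dissolved in DMSO, OD 570 nm; viability normalised to controls, triplicates, sigmoidal fit for 50% viability.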
# [23] = Cytotoxicity against mouse RAW264.7 cells after 1 hr by MTT assay; format: cell-based; details: raw264.7, 1 h; in short: as §4
Compound,"MIC (Staphylococcus aureus [1]; MTCC 737, 24 h)","MIC (Staphylococcus aureus [2]; ATCC 33591, 24 h)","MIC (Enterococcus faecium [3]; ATCC 19634, 24 h)","MIC (Escherichia coli [4]; MTCC 443, 24 h)","MIC (Enterococcus faecium [5]; ATCC 51559, 24 h)","MIC (Klebsiella pneumoniae; ATCC 700603, 24 h)",HC50 at 1 h [6],other results
CCCCCCCCCCCCCCCC(=O)N(CCCNC(=O)[C@@H](N)Cc1ccccc1)CCCNC(=O)[C@@H](N)Cc1ccccc1.O=C(O)C(F)(F)F.O=C(O)C(F)(F)F,9 µg/mL,4.6 µg/mL,7.6 µg/mL,227 µg/mL,2.7 µg/mL,62 µg/mL,74 µg/mL,–
CCCCCCCCCCCC(=O)N(CCCNC(=O)[C@H](N)Cc1ccccc1)CCCNC(=O)[C@H](N)Cc1ccccc1.O=C(O)C(F)(F)F.O=C(O)C(F)(F)F,3.5 µg/mL,4.2 µg/mL,2.8 µg/mL,10 µg/mL,2.4 µg/mL,6.5 µg/mL,209 µg/mL,fold change (FC) (Staphylococcus aureus [7]): 2; Activity (Staphylococcus aureus [8]): Active; Activity (Staphylococcus aureus [9]): Active; Activity (Staphylococcus aureus [10]): Active; Activity (Escherichia coli [11]): Active; fold change (FC) (Staphylococcus aureus [12]): 800; fold change (FC) (Escherichia coli [13]): 250; Activity (Staphylococcus aureus [14]): Active; Activity (Escherichia coli [15]): Active; Activity (Staphylococcus aureus [16]): Active; Activity (Staphylococcus aureus [17]): Active; Activity (Escherichia coli [18]): Active; CMC [19]: 40 µg/mL; FC (Staphylococcus aureus [20]): 3; FC (Staphylococcus aureus [21]): 3; Activity [22]: Non-toxic; Activity [23]: Non-toxic
N[C@@H](Cc1ccccc1)C(=O)NCCCNCCCNC(=O)[C@@H](N)Cc1ccccc1.O=C(O)C(F)(F)F.O=C(O)C(F)(F)F.O=C(O)C(F)(F)F,> 250 µg/mL,–,> 250 µg/mL,> 250 µg/mL,> 250 µg/mL,> 250 µg/mL,–,–
CCCCCCCCCCCCCCCCCC(=O)N(CCCNC(=O)[C@@H](N)Cc1ccccc1)CCCNC(=O)[C@@H](N)Cc1ccccc1.O=C(O)C(F)(F)F.O=C(O)C(F)(F)F,11 µg/mL,5.2 µg/mL,10 µg/mL,248 µg/mL,2.9 µg/mL,87 µg/mL,65 µg/mL,CMC [19]: 20 µg/mL
COLISTIN,–,–,–,–,–,–,–,MIC (Staphylococcus aureus [1]): 25 µg/mL; MIC (Staphylococcus aureus [2]): 68 µg/mL; MIC (Enterococcus faecium [3]): > 250 µg/mL; MIC (Escherichia coli [4]): 0.5 µg/mL; MIC (Enterococcus faecium [5]): > 250 µg/mL; MIC (Klebsiella pneumoniae): 1.5 µg/mL
CCCCCCCCCCCC(=O)N(CCCN)CCCN.O=C(O)C(F)(F)F.O=C(O)C(F)(F)F,45 µg/mL,53 µg/mL,62 µg/mL,108 µg/mL,57 µg/mL,163 µg/mL,107 µg/mL,–
CN[C@H](CC(C)C)C(=O)N[C@H]1C(=O)N[C@@H](CC(N)=O)C(=O)N[C@H]2C(=O)N[C@H]3C(=O)N[C@H](C(=O)N[C@H](C(=O)O)c4cc(O)cc(O)c4-c4cc3ccc4O)[C@H](O)c3ccc(c(Cl)c3)Oc3cc2cc(c3O[C@@H]2O[C@H](CO)[C@@H](O)[C@H](O)[C@H]2O[C@H]2C[C@](C)(N)[C@H](O)[C@H](C)O2)Oc2ccc(cc2Cl)[C@H]1O [VANCOMYCIN],0.8 µg/mL,0.8 µg/mL,0.8 µg/mL,–,> 1000 µg/mL,–,–,–
N[C@@H](Cc1ccccc1)C(=O)NCCCN(CCCNC(=O)[C@@H](N)Cc1ccccc1)C(=O)[C@@H](N)Cc1ccccc1.O=C(O)C(F)(F)F.O=C(O)C(F)(F)F.O=C(O)C(F)(F)F,> 250 µg/mL,–,> 250 µg/mL,> 250 µg/mL,> 250 µg/mL,> 250 µg/mL,–,–
